Measurements as given in PMC10790741 (Journal of Pharmacy & Bioallied Sciences, 2023).
Entries after “also recorded” stand apart in the source; their conditions may differ.

Test system: male albino mice
Experiment: Neurotoxicity, rotarod test
Format: in vivo
Settings: 0.5 and 4 h
Outline: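 Male albino mice (25–30 g) were trained on a rotating rod (3.2 cm outer diameter, 10 rpm). Test compound was given at 30, 100 and 300 mg/kg, and mice were checked at 0.5 and 4 h. Neurotoxicity was failure to keep balance on the rod for 1 min, across three trials. The toxic dose was the dose at which 50% of animals fell.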

Compound | Neurotoxicity (result in words)
COc1ccc2ccc(C(/C=C/c3c[nH]c4ccccc34)N3C=CC(C(=O)O)C=C3)cc2c1 (centres unmarked) [5g, (E)-1-(3-(1H-indol-3-yl)-1-(7-methoxynaphthalen-2-yl)allyl)-1,4-dihydropyridine-4-carboxylic acid] | neurotoxic; also recorded: motor impairing
Cc1ccc2ccc(C(/C=C/c3c[nH]c4ccccc34)N3C=CC(C(=O)O)C=C3)cc2c1 (centres unmarked) [5i, (E)-1-(3-(1H-indol-3-yl)-1-(7-methylnaphthalen-2-yl)allyl)-1,4-dihydropyridine-4-carboxylic acid] | neurotoxic
